From ChEMBL document CHEMBL3861974, “Discovery of a Selective Aurora A Kinase Inhibitor by Virtual Screening” (J Med Chem, 2016)
The source made the active and inactive calls. The rule behind the calls is not given here.

Legend:
[1] = molecular target: T1, Aurora kinase A (Homo sapiens) (UniProt O14965); test: Inhibition of Aurora A kinase localization at spindle microtubules in human HeLa Kyoto cells at 10 uM incubated for 20 hrs; format: cell-based
T1 sequence (whole entry): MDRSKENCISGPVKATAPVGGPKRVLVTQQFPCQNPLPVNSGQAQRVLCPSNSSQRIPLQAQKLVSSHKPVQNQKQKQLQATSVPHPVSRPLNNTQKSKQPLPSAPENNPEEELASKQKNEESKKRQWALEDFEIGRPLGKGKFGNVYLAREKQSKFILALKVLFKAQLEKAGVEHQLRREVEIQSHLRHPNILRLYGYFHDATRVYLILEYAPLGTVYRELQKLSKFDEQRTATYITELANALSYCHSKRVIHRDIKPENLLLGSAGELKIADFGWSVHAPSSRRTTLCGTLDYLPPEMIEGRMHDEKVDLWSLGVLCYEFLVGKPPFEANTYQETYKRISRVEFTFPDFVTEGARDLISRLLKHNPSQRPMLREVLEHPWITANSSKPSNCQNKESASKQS
How it was run: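 HeLa Kyoto cells were treated overnight, then immunostained for Aurora A and TPX2 with DNA counterstain. Aurora A at spindle microtubules versus centrosomes was assessed by fluorescence imaging.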

[2] = molecular target: T2, Aurora kinase B (Homo sapiens, UniProt Q96GD4); test: Inhibition of Aurora B kinase in human HeLa Kyoto cells assessed as effect on distribution of phspho-histone H3 ser10 level incubated for 20 hrs
[3] = molecular target: T3, Aurora kinase A (Homo sapiens, UniProt O14965); test: Inhibition of His-tagged human Aurora A kinase ([…] residues) expressed in Escherichia coli BL21 (DE3) Rosetta cells using biotinylated STK2 substrate incubated for 30 mins in presence of 0.002 uM TPX2 by HTRF assay
T3 sequence (O14965 whole entry): T1 sequence (whole entry)
How it was run: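 Biochemical kinase inhibition was read by HTRF with 20 µM ATP. Aurora B was assayed as its complex with the activator INCENP. For Aurora A, IC50 curves were recorded at different TPX2 concentrations.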

[4] = molecular target: T2, Aurora kinase B; test: Inhibition of Aurora B kinase in human HeLa Kyoto cells assessed as induction of accumulation of cells at 8N DNA contant incubated for 48 hrs at 10 uM by flow cytometry; format: cell-based
How it was run: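 Cells were treated for 48 h, stained with propidium iodide, and DNA content was analysed by flow cytometry. Cells with 8N and 16N DNA content were scored as a readout of defective cytokinesis.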

[5] = molecular target: T3, Aurora kinase A; test: Inhibition of His-tagged human Aurora A kinase ([…] residues) expressed in Escherichia coli BL21 (DE3) Rosetta cells using biotinylated STK2 substrate incubated for 30 mins by HTRF assay

T2 sequence (Q96GD4 whole entry): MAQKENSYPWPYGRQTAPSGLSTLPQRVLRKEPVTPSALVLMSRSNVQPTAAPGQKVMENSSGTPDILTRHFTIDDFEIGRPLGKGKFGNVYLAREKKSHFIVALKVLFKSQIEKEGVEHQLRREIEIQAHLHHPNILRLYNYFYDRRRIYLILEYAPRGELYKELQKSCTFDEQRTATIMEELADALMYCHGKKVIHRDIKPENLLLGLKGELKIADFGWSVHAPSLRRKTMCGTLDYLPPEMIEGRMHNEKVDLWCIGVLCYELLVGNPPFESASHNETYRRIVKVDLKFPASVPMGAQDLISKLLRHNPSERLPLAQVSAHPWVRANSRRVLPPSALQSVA

inhibition [1]: Active
IC50 [2]: > 25000 nM
IC50 [3]: 1.7 nM
inhibition [4]: Active
IC50 [5]: 2 nM
SMILES: CCc1ccc(/N=C2\S/C(=C\c3ccnc(Nc4ccc(C(=O)O)cn4)c3)C(=O)N2C)cc1
